The values below come from ChEMBL document CHEMBL1240524, “A focused library of protein tyrosine phosphatase inhibitors” (J Med Chem, 2010).

Assay [1] has as its target Secreted effector protein (Yersinia pestis, UniProt O68720). In words: Inhibition of Yersinia pestis YOpH. A digest of the protocol: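 Phosphatase activity was read at 25 °C with p-NPP at its Km (1.7 mM). The buffer was 50 mM 3,3-dimethylglutarate pH 7.0 with 50 mM NaCl, 1 mM EDTA and 10% DMSO. Initial rates came from hydrolysis at 420 nm, 30 to 150 s after mixing. Percent inhibition was measured and IC50 values were calculated from it.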

For assay [2], the target named is T1, Tyrosine-protein phosphatase non-receptor type 7 (Homo sapiens, UniProt P35236).
T1 sequence (P35236 whole entry): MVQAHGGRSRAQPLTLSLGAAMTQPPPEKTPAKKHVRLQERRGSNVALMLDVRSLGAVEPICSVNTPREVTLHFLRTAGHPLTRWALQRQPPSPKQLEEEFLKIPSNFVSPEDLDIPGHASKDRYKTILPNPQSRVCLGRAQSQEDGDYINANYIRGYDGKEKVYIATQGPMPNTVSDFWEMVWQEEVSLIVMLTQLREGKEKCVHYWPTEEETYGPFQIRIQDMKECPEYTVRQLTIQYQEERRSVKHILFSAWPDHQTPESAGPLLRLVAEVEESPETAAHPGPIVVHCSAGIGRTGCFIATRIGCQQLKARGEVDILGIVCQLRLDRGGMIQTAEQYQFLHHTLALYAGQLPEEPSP
In words: Inhibition of HePTP. A digest of the protocol: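 HePTP assayed with 4-methylumbelliferyl phosphate at 174 μM (its measured Km) at 25 °C in 10% DMSO, 1 mM EDTA, 50 mM NaCl, 50 mM 3,3-dimethylglutarate, pH 7.0. Initial rates read as fluorescence (ex 340, em 460 nm) from 0 to 150 s after mixing. IC50 derived from percent inhibition.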

Assay [3] concerns the target T2, Tyrosine-protein phosphatase non-receptor type 2 (Homo sapiens, UniProt P17706).
T2 sequence (P17706 whole entry): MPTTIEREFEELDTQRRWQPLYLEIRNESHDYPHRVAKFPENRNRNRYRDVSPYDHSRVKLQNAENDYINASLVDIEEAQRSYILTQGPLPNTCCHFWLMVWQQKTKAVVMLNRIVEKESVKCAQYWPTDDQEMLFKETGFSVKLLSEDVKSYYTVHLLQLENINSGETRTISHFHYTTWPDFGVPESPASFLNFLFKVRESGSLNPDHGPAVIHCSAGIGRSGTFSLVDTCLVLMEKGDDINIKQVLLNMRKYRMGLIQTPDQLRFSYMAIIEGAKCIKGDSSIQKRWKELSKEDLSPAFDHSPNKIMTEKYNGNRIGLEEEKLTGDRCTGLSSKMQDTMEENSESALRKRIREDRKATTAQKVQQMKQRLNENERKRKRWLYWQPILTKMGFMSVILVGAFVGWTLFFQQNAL
In words: Inhibition of TCPTP. A digest of the protocol:
(§1)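 Medium: 10% DMSO, 1 mM EDTA, 50 mM NaCl, 50 mM 3,3-dimethylglutarate, pH 7.0. Initial rates taken as absorbance at 420 nm from 30 to 150 s after mixing. IC50 derived from percent inhibition.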

For assay [4], the target named is T3, Tyrosine-protein phosphatase non-receptor type 1 (Homo sapiens, UniProt P18031).
T3 sequence (P18031 whole entry): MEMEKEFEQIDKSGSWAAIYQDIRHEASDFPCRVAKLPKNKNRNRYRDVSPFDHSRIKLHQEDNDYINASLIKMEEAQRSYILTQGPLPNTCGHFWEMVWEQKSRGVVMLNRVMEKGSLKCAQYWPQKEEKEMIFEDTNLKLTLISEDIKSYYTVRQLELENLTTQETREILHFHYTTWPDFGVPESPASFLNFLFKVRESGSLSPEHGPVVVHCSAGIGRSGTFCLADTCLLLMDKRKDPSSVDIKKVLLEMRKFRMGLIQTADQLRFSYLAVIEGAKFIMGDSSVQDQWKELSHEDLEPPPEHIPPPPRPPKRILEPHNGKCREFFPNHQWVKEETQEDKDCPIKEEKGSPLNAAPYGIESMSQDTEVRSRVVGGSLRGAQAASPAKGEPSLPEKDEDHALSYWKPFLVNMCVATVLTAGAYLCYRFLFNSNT
In words: Inhibition of PTP1B. A digest of the protocol:
as §1

The nature of assay [5]: Selectivity ratio of IC50 for TCPTP to IC50 for PTP1B.

Chain of Secreted effector protein (O68720 whole entry): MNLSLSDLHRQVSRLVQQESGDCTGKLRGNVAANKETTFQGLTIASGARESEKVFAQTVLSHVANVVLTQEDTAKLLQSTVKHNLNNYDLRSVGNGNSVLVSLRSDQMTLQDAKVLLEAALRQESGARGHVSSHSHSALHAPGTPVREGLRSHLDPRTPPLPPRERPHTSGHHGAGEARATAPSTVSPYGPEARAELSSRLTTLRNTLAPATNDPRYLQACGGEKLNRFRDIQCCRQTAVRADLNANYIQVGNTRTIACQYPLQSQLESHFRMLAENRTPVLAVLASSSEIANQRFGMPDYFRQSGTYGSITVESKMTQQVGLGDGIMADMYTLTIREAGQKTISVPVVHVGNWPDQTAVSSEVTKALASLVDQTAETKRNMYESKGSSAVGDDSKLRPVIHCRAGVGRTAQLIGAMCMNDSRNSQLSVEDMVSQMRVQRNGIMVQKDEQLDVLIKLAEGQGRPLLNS

By IC50 is commonly meant the point on the concentration scale where inhibition reaches its midpoint. The low end stands for higher potency, the high end for lower potency. `N#Cc1ccc(Oc2ccc(NC(=O)c3cc(COc4ccc(C(=O)C(=O)O)cc4)ccc3COc3ccc(C(=O)C(=O)O)cc3)cc2)cc1` registered an IC50 in assay [1] of 1300 nM.

For `CCCCCCc1ccc(Oc2ccc(NC(=O)c3cc(COc4ccc(C(=O)C(=O)O)cc4)ccc3COc3ccc(C(=O)C(=O)O)cc3)cc2)cc1`, the IC50 in assay [2] worked out at 28 µM; in assay [3], 2.3 µM; in assay [1], 90 nM; in assay [4] it was 1200 nM. In turn, `Cc1ccccc1Oc1ccc(NC(=O)c2cc(COc3ccc(C(=O)C(=O)O)cc3)ccc2COc2ccc(C(=O)C(=O)O)cc2)cc1` showed a 50% inhibitory concentration (IC50) in assay [1] of 230 nM.

As for `O=C(O)C(=O)c1ccc(OCc2ccc(COc3ccc(C(=O)C(=O)O)cc3)c(C(=O)Nc3ccc(Oc4ccc(SC(F)(F)F)cc4)cc3)c2)cc1`, the IC50 is 53 µM in assay [2], 4 µM in assay [3], 50 nM in assay [1] and 1600 nM in assay [4]. For the compound `O=C(O)C(=O)c1ccc(OCc2ccc(COc3ccc(C(=O)C(=O)O)cc3)c(C(=O)Nc3ccc(Oc4cccc(F)c4)cc3)c2)cc1`, half-maximal inhibition in assay [1] (IC50) required 220 nM. The same measure, in the same setting: the value for `O=C(O)C(=O)c1ccc(OCc2ccc(COc3ccc(C(=O)C(=O)O)cc3)c(C(=O)Nc3ccc(Oc4ccc(F)cc4)cc3)c2)cc1` was 110 nM; that for `CCCCc1ccc(Oc2ccc(NC(=O)c3cc(COc4ccc(C(=O)C(=O)O)cc4)ccc3COc3ccc(C(=O)C(=O)O)cc3)cc2)cc1` was 200 nM; that for `CSc1ccc(Oc2ccc(NC(=O)c3cc(COc4ccc(C(=O)C(=O)O)cc4)ccc3COc3ccc(C(=O)C(=O)O)cc3)cc2)cc1` was 110 nM. Compound `O=C(O)C(=O)c1ccc(OCc2ccc(COc3ccc(C(=O)C(=O)O)cc3)c(C(=O)Nc3cccc(OCc4ccccc4)c3)c2)cc1` gave a 50% inhibitory concentration (IC50) in assay [1] of 100 nM. This IC50 and that of the compound before are within 1.5-fold of each other.

Compound `O=C(O)C(=O)c1ccc(OCc2ccc(COc3ccc(C(=O)C(=O)O)cc3)c(C(=O)Nc3ccc(Oc4ccc(Cl)c(Cl)c4)cc3)c2)cc1` showed an IC50 in assay [1] of 210 nM. Compared with the last compound, the IC50 is about 2.1-fold higher.

Take `Cc1ccc(Oc2ccc(NC(=O)c3cc(COc4ccc(C(=O)C(=O)O)cc4)ccc3COc3ccc(C(=O)C(=O)O)cc3)cc2)cc1`: half-maximal inhibition in assay [1] (IC50) was put at 190 nM. On the same count and under the same terms, with `COc1ccc(Oc2ccc(NC(=O)c3cc(COc4ccc(C(=O)C(=O)O)cc4)ccc3COc3ccc(C(=O)C(=O)O)cc3)cc2)cc1` the figure was 1100 nM. In the case of `O=C(O)C(=O)c1ccc(OCc2ccc(COc3ccc(C(=O)C(=O)O)cc3)c(C(=O)Nc3ccc(Oc4ccccc4)cc3)c2)cc1`, in assay [5], the Ratio IC50 was below 2. In assay [1], this compound had a concentration for half-maximal inhibition (IC50) of 240 nM.

`CC(C)c1ccc(Oc2ccc(NC(=O)c3cc(COc4ccc(C(=O)C(=O)O)cc4)ccc3COc3ccc(C(=O)C(=O)O)cc3)cc2)cc1` yielded an IC50 in assay [1] of 800 nM. `CCc1ccc(Oc2ccc(NC(=O)c3cc(COc4ccc(C(=O)C(=O)O)cc4)ccc3COc3ccc(C(=O)C(=O)O)cc3)cc2)cc1`: the IC50 in assay [2] amounted to 52 µM; in assay [3] it was 3.5 µM; in assay [1], 70 nM; in assay [4], 490 nM.

Compound `O=C(O)C(=O)c1ccc(OCc2ccc(COc3ccc(C(=O)C(=O)O)cc3)c(C(=O)Nc3ccc(Oc4ccc(F)cc4F)cc3)c2)cc1` showed an IC50 in assay [1] of 910 nM. Take `O=C(O)C(=O)c1ccc(OCc2ccc(COc3ccc(C(=O)C(=O)O)cc3)c(C(=O)Nc3ccc(Oc4ccc(-c5ccccc5)cc4)cc3)c2)cc1`: the IC50 was found to be 21 µM in assay [2], 6.5 µM in assay [3], 30 nM in assay [1] and 220 nM in assay [4].
